What is called IC50 is the midpoint of a concentration-inhibition curve.

Results on ten compounds are retold here after ChEMBL document CHEMBL1143159, “Indole-2-amide based biochemical antagonist of Dishevelled PDZ domain interaction down-regulates Dishevelled-driven Tcf transcriptional activity” (Bioorg Med Chem Lett, 2008).

Activity calls are given as the source filed them. No cut-off for these calls is given here.

The target of experiment [1] is T1, Segment polarity protein dishevelled homolog DVL-3 (Homo sapiens, UniProt Q92997).
T1 sequence (Q92997 whole entry): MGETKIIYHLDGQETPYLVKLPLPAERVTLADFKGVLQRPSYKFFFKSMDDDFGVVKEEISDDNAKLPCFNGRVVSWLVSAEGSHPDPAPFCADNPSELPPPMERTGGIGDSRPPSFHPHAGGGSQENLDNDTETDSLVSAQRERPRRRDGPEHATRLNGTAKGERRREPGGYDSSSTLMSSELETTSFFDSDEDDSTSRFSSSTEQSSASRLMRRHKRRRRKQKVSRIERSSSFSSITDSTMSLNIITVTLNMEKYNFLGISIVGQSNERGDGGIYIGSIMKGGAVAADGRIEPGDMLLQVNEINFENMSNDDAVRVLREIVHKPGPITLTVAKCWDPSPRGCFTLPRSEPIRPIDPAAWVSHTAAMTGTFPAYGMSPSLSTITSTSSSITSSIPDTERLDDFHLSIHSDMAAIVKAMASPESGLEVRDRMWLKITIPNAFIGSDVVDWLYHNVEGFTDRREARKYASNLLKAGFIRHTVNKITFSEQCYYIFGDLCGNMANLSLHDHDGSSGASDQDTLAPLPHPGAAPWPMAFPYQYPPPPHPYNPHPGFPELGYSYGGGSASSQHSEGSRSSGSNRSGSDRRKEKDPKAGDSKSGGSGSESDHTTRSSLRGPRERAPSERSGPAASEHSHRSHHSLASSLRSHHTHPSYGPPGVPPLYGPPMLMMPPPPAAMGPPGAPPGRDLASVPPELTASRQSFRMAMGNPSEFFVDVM
As to the kind of experiment: Antagonist activity at human Dvl3 assessed as inhibition of interaction between Dvl3 PDZ domain and […] by alphaScreen assay. It counts as functional. The gist of the method: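 Competitive AlphaScreen energy-transfer assay for binding of the Dvl PDZ domain to the Fz7 PDZ-binding region. IC50 fitted from binding curves, each the mean of three independent experiments.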

The target in experiment [2] is T2, Segment polarity protein dishevelled homolog DVL-1 (Homo sapiens, UniProt O14640).
T2 sequence (O14640 whole entry): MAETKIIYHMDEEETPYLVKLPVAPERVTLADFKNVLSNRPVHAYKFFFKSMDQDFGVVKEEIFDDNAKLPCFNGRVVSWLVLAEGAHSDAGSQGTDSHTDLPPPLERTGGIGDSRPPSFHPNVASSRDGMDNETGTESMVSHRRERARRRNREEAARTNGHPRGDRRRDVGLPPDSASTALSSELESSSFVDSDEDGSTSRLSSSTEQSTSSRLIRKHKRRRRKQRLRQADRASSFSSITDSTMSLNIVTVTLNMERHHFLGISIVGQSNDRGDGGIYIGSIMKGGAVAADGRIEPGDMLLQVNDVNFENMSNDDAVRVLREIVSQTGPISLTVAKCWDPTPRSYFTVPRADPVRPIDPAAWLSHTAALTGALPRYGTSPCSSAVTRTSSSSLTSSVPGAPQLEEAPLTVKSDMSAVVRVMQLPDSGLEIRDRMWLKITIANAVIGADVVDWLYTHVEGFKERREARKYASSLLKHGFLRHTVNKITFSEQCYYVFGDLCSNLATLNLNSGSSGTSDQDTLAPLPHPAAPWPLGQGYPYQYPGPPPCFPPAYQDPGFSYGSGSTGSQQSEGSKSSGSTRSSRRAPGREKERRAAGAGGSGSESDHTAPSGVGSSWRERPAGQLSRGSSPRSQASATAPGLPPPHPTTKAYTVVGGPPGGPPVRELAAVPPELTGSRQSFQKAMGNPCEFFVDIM
Kind of experiment: Antagonist activity at human Dvl1 assessed as inhibition of interaction between Dvl1 PDZ domain and […] by alphaScreen assay. It is filed as functional. On the technique in general: Bead proximity is the source of the signal in Alpha formats.

Experiment [3] has as its system SJRH30. As to the kind of experiment: Induction of apoptosis in human Rh30 cells assessed as caspase 3 activation at 100 uM after 2 days. It counts as functional, cell-based. The gist of the method: (§1)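 HepG2 hepatocellular carcinoma, Rh30 rhabdomyosarcoma and hTERT-immortalized BJ foreskin fibroblast cells were exposed to compound at 100 μM for 2 days. Caspase-3/7 activity was then read with Caspase3/7-Glo reagent and expressed as a proportion of the DMSO control (set to 1), as the mean of three independent experiments.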

The subject of experiment [4] is BJ. Kind of experiment: Induction of apoptosis in human BJ cells assessed as caspase 7 activation at 100 uM after 2 days. It counts as functional, cell-based. Summed up: as §1
The subject of experiment [5] is HepG2. As to the kind of experiment: Induction of apoptosis in human HepG2 cells assessed as caspase 3 activation at 100 uM after 2 days. It counts as functional, cell-based. Summed up:
as §1

The subject of experiment [6] is BJ. As to the kind of experiment: Induction of apoptosis in human BJ cells assessed as caspase 3 activation at 100 uM after 2 days. It counts as functional, cell-based. Summed up: as §1
Experiment [7] has as its system SJRH30. Kind of experiment: Induction of apoptosis in human Rh30 cells assessed as caspase 7 activation at 100 uM after 2 days. It is filed as functional, cell-based. The gist of the method: as §1
In experiment [8] the test system is HepG2. Kind of experiment: Induction of apoptosis in human HepG2 cells assessed as caspase 7 activation at 100 uM after 2 days. It is filed as functional, cell-based. The gist of the method:
as §1

In the case of `Cc1cc2[nH]c(C(=O)NC(C)(C)C)c(CCc3ccccc3)c2cc1C(=O)O`, the IC50 in experiment [1] and in experiment [2] was more than 500 µM each time.

With `Cc1cc2c(cc1C(=O)O)c(CCc1ccccc1)c(C(=O)NC1CCCCC1)n2C`, the outcome with SJRH30 [3], in the experiment with HepG2 [5], in the experiment with SJRH30 [7] and with HepG2 [8] was Active. The result in the experiment with BJ [4] and in the experiment on BJ [6] was inactive. For the same compound, the IC50 in experiment [1] turned out to be 92 µM.

On to `CCC(C)CNC(=O)c1[nH]c2cc(C)c(C(=O)O)cc2c1CCc1ccccc1` (stereo not drawn), for which the outcome in the experiment on SJRH30 [3], with HepG2 [5], in the experiment with SJRH30 [7] and with HepG2 [8] was Active. The result in the experiment on BJ [4] and in the experiment on BJ [6] was inactive. The half-inhibitory concentration (IC50) in experiment [1] came to 160 µM.

As for `CCCNC(=O)c1[nH]c2cc(C)c(C(=O)O)cc2c1CCc1ccccc1`, the IC50 in experiment [1] and in experiment [2] was more than 500 µM in each case.

As for `Cc1cc2[nH]c(C(=O)NCC3CC3)c(CCc3ccccc3)c2cc1C(=O)O`, the IC50 in experiment [1] and in experiment [2] was more than 500 µM throughout.

Turning to `COC(=O)c1cc2c(CCc3ccccc3)c(C(=O)NC3CCCCC3)[nH]c2cc1C`, in experiment [1], the IC50 is 57 µM.

On to `Cc1cc2[nH]c(C(=O)NC3CCCCC3)c(CCc3ccccc3)c2cc1C(=O)O`, for which the result with SJRH30 [3], in the experiment on HepG2 [5], with SJRH30 [7] and in the experiment on HepG2 [8] was Active. For the same compound, the result in the experiment with BJ [4] and with BJ [6] was inactive. Besides, the IC50 in experiment [1] came out at 23 µM.

In the case of `Cc1cc2[nH]c(C(=O)NCCC(=O)O)c(CCc3ccccc3)c2cc1C(=O)O`, the IC50 in experiment [1] and in experiment [2] was more than 500 µM each time.

Take `Cc1cc2[nH]c(C(=O)NCC3CCCCC3)c(CCc3ccccc3)c2cc1C(=O)O`: the IC50 in experiment [1] came to 309 µM.

With `Cc1cc2[nH]c(C(=O)NCc3ccccc3)c(CCc3ccccc3)c2cc1C(=O)O`, the result with SJRH30 [3], with HepG2 [5], with SJRH30 [7] and in the experiment with HepG2 [8] was Active. Further, the outcome with BJ [4] and in the experiment on BJ [6] was inactive. For the same compound, the half-inhibitory concentration (IC50) in experiment [1] worked out at 291 µM.
